In ChEMBL document CHEMBL3352373, “Design and synthesis of 21-alkynylaryl pregnenolone derivatives and evaluation of their anticancer activity” (Bioorg Med Chem, 2014):
Calls of active or inactive are those of the source. The rule behind the calls is not given here.

Columns and labels:
HT-29 [1] = assay: Cytotoxic activity against human HT-29 cells after 48 hrs by MTT assay; format: functional, cell-based; conditions: HT-29, 48 h
Procedure, shortened: (§1)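 MTT assay; log-phase cells seeded at 10^4 cells/well in DMEM, allowed to attach for 24 h at 37 °C, 5% CO2. Compounds dissolved in DMSO/water (1:1) and tested at 0.1–100 µM (1:2 serial dilutions), four replicates per condition. MTT at 0.5 mg/ml final added 4 h before end; dissolved in 0.1 N HCl/isopropanol, A545 read. Untreated cells as 100% growth, blank subtracted; IC50 as mean ± SD of 3–4 independent experiments.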

LNCaP [2] = assay: Cytotoxic activity against human LNCAP cells after 24 hrs by MTT assay; format: functional, cell-based; procedure, shortened: as §1
A549 [3] = assay: Cytotoxic activity against human A549 cells after 48 hrs by MTT assay; format: functional, cell-based; conditions: A549, 48 h; procedure, shortened: as §1
HT-29 [4] = assay: Cytotoxic activity against human HT-29 cells after 24 hrs by MTT assay; format: functional, cell-based; conditions: HT-29, 24 h; procedure, shortened: as §1
MCF7 [5] = assay: Cytotoxic activity against human MCF7 cells after 24 hrs by MTT assay; format: functional, cell-based; conditions: MCF7, 24 h; procedure, shortened: as §1
[6] = Inhibition of PI3K/Akt signalling pathway in human A431 cells at cytotoxic IC50 after 24 hrs by immunoblot; format: cell-based; conditions: A-431
Procedure, shortened: (§2)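 Cells dosed at their cytotoxic IC50 and lysed 24 h later (A431 also sampled over time) in ice-cold HEPES pH 7.5 buffer with phosphatase/protease inhibitors and 0.5% Triton X-100. 50 µg protein per lane on 10% SDS–PAGE, transferred to nitrocellulose, blocked in 5% milk/TBS-T. Probed overnight at 4 °C with anti-pAkt (Ser473; 1:1000) and β-actin loading control; HRP secondary, ECL detection. Untreated cells as control.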

HepG2 [7] = assay: Cytotoxic activity against human HepG2 cells after 24 hrs by MTT assay; format: functional, cell-based; conditions: HepG2, 24 h; procedure, shortened: as §1
[8] = Inhibition of PI3K/Akt signalling pathway in human A431 cells at cytotoxic IC50 after 2 to 24 hrs by immunoblot; format: cell-based; conditions: A-431, TDE = time-dependent effect; procedure, shortened: as §2
HeLa [9] = assay: Cytotoxic activity against human HeLa cells after 24 hrs by MTT assay; format: functional, cell-based; procedure, shortened: as §1
A-431 [10] = assay: Cytotoxic activity against human A431 cells after 24 hrs by MTT assay; format: functional, cell-based; conditions: A-431, 24 h; procedure, shortened: as §1
LNCaP [11] = assay: Cytotoxic activity against human LNCAP cells assessed as cell viability at 10 uM after 24 hrs by trypan blue exclusion method; format: functional; conditions: read-out: Activity
Procedure, shortened: (§3)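 Trypan blue exclusion after 24 h compound exposure. Medium collected, attached cells trypsinized and pooled with it, then centrifuged at 1200 rpm for 5 min. Pellet resuspended in PBS with 0.2% trypan blue. 200–300 cells counted per experiment in three separate experiments. Viability is the percentage of viable cells over total cells, taken as the mean.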

A-431 [12] = assay: Cytotoxic activity against human A431 cells assessed as cell viability at 5 uM after 24 hrs by trypan blue exclusion method; format: functional; conditions: A-431, 24 h, read-out: Activity; procedure, shortened: as §3
MCF7 [13] = assay: Cytotoxic activity against human MCF7 cells assessed as cell viability at 10 uM after 24 hrs by trypan blue exclusion method; format: functional; conditions: MCF7, 24 h, read-out: Activity; procedure, shortened: as §3
HeLa [14] = assay: Cytotoxic activity against human HeLa cells after 48 hrs by MTT assay; format: functional, cell-based; procedure, shortened: as §1
A-431 [15] = assay: Cytotoxic activity against human A431 cells after 48 hrs by MTT assay; format: functional, cell-based; conditions: A-431, 48 h; procedure, shortened: as §1
HepG2 [16] = assay: Cytotoxic activity against human HepG2 cells after 48 hrs by MTT assay; format: functional, cell-based; conditions: HepG2, 48 h; procedure, shortened: as §1
MCF7 [17] = assay: Cytotoxic activity against human MCF7 cells after 48 hrs by MTT assay; format: functional, cell-based; conditions: MCF7, 48 h; procedure, shortened: as §1
HeLa [18] = assay: Cytotoxic activity against human HeLa cells assessed as cell viability at 10 uM after 24 hrs by trypan blue exclusion method; format: functional; conditions: read-out: Activity; procedure, shortened: as §3
A549 [19] = assay: Cytotoxic activity against human A549 cells after 24 hrs by MTT assay; format: functional, cell-based; conditions: A549, 24 h; procedure, shortened: as §1
LNCaP [20] = assay: Cytotoxic activity against human LNCAP cells after 48 hrs by MTT assay; format: functional, cell-based; procedure, shortened: as §1
[21] = Inhibition of PI3K/Akt signalling pathway in human LNCAP cells at cytotoxic IC50 after 24 hrs by immunoblot; format: cell-based; procedure, shortened: as §2
[22] = Inhibition of PI3K/Akt signalling pathway in human MCF7 cells at cytotoxic IC50 after 24 hrs by immunoblot; format: cell-based; procedure, shortened: as §2
[23] = Inhibition of PI3K/Akt signalling pathway in human HeLa cells at cytotoxic IC50 after 24 hrs by immunoblot; format: cell-based; procedure, shortened: as §2

Structure (SMILES) | IC50 (HT-29 [1]) [µM] | IC50 (LNCaP [2]) [µM] | IC50 (A549 [3]) [µM] | IC50 (HT-29 [4]) [µM] | IC50 (MCF7 [5]) [µM] | inhibition [6] | IC50 (HepG2 [7]) [µM] | IC50 (HeLa [9]) [µM] | IC50 (A-431 [10]) [µM] | viability at 10 µM (LNCaP [11]) [%] | viability at 5 µM (A-431 [12]) [%] | viability at 10 µM (MCF7 [13]) [%] | IC50 (HeLa [14]) [µM] | IC50 (A-431 [15]) [µM] | IC50 (HepG2 [16]) [µM] | IC50 (MCF7 [17]) [µM] | viability at 10 µM (HeLa [18]) [%] | IC50 (A549 [19]) [µM] | IC50 (LNCaP [20]) [µM] | also measured
C[C@]12CC[C@H]3[C@@H](CC=C4C[C@@H](O)CC[C@@]43C)[C@@H]1CC[C@@H]2C(=O)C#Cc1cccc(C(F)(F)F)c1 | 26.4 | 26.2 | 20.7 | > 50 | 31.4 | Active | 45.7 | 25.1 | 2.28 | 92.1 | 0 | 94.2 | 8.34 | 0.54 | 16.4 | 18.6 | 92.5 | 29.3 | 17.4 | inhibition [8]: tde
COc1ccc(C#CC(=O)[C@H]2CC[C@H]3[C@@H]4CC=C5C[C@@H](O)CC[C@]5(C)[C@H]4CC[C@]23C)c(C)c1 | 22.7 | 41.7 | 30.5 | 48.4 | 44.1 |  | > 50 | > 50 | 44.1 |  |  |  | 23.6 | 13.7 | 45.7 | 18.8 |  | 44.3 | 30.8 | 
C[C@]12CC[C@H]3[C@@H](CC=C4C[C@@H](O)CC[C@@]43C)[C@@H]1CC[C@@H]2C(=O)C#Cc1ccc(F)cc1 | 44.7 | 12.4 | 40.6 | > 50 | > 50 | Active | > 50 | > 50 | 7.16 | 25.6 | 28.6 | 90.4 | 43.7 | 2.18 | > 50 | > 50 | 98.4 | > 50 | 10.8 | 
C[C@]12CC[C@H]3[C@@H](CC=C4C[C@@H](O)CC[C@@]43C)[C@@H]1CC[C@@H]2C(=O)C#Cc1ccccc1C(F)(F)F | 9.87 | 7.9 | 6.3 | 24.6 | 13.5 | Active | 38.4 | 13.8 | 4.21 | 0 | 0 | 18.9 | 3.85 | 1.78 | 12.6 | 4.42 | 70.8 | 15.8 | 5.44 | inhibition [21]: Active; inhibition [22]: Active; inhibition [23]: Active
C[C@]12CC[C@H]3[C@@H](CC=C4C[C@@H](O)CC[C@@]43C)[C@@H]1CC[C@@H]2C(=O)C#Cc1cccc(F)c1 | 28.6 | 14.7 | 24.9 | > 50 | 28.4 |  | > 50 | 21.4 | > 50 |  |  |  | 6.44 | 45.3 | > 50 | 14.7 |  | > 50 | 9.48 | 
